The subject of assay [1] is HEK293. Kind of assay: Cytotoxicity against human HEK293 cells assessed as inhibition of cell viability at […] incubated for 30 mins by cell titer-glo assay relative to control. In kind it is functional.
Assay [2] deals with HEK293. As to the kind of experiment: Cytotoxicity against human HEK293 cells assessed as inhibition of cell viability incubated for 30 mins in presence of CRBN-tracer by nanoBRET assay. In kind it is functional, cell-based. On the technique in general: Bioluminescence resonance energy transfer reports proximity on the nanometre scale.
The target of assay [3] is Protein cereblon/Bromodomain-containing protein 4 (Homo sapiens, UniProt O60885+Q96SW2). As to the kind of experiment: PROTAC activity at […]/BRD4 in human HEK293T cells assessed as degradation of BRD4 incubated for 24 hrs by HiBiT assay. Format: cell-based. On the technique in general: HiBiT is a short tag that completes a luciferase, so light tracks the accessible tagged protein.

For assay [4], the system named is HEK293. Kind of assay: Cytotoxicity against permeabilized HEK293 cells assessed as inhibition of cell viability incubated for 30 mins in presence of CRBN-tracer by nanoBRET assay. In kind it is functional, cell-based, Homo sapiens. The procedure, abridged: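 Transfected HEK293 cells (NanoLuc-CRBN plus DDB1), thawed from frozen into phenol-red-free Opti-MEM (500,000 cells/mL). Wells held CRBN-tracer (7.5 nL) and 11-pt 3-fold titrations (50 uM top assay concentration); 18 uL cells added, then 2 uL 0.5 mg/mL digitonin, 30 min at room temperature. NanoBRET substrate 1:166, no extracellular inhibitor; BRET luminescence at 450-480 nm and 610-LP.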

In assay [5] the test system is HEK293. As to the kind of experiment: Cytotoxicity against human HEK293 cells assessed as inhibition of cell viability incubated for 24 hrs by cell titer-glo assay. Particulars: HEK293, 24 h.
For assay [6], the system named is HEK293. Kind of assay: Cytotoxicity against human HEK293 cells assessed as inhibition of cell viability at 10 uM incubated for 30 mins by cell titer-glo assay relative to control. Format: functional. Particulars: HEK293, 0.5 h. In general terms: ATP-based viability assays read luminescence as a measure of living cells.
Assay [7] addresses Bromodomain-containing protein 4 (Homo sapiens) (UniProt O60885). As to the kind of experiment: Relative binding affinity to BRD4 (unknown origin).
The subject of assay [8] is HEK293. As to the kind of experiment: Cytotoxicity against human HEK293 cells assessed as inhibition of cell viability at 12 uM incubated for 30 mins by cell titer-glo assay relative to control. In kind it is functional. Particulars: HEK293, 0.5 h.
Where [9] appears, read: Homo sapiens, HEK293, 0.5 h, read-out: Emax.

Sequence of Protein cereblon/Bromodomain-containing protein 4 (Q96SW2 whole entry, looked up, other chains not shown): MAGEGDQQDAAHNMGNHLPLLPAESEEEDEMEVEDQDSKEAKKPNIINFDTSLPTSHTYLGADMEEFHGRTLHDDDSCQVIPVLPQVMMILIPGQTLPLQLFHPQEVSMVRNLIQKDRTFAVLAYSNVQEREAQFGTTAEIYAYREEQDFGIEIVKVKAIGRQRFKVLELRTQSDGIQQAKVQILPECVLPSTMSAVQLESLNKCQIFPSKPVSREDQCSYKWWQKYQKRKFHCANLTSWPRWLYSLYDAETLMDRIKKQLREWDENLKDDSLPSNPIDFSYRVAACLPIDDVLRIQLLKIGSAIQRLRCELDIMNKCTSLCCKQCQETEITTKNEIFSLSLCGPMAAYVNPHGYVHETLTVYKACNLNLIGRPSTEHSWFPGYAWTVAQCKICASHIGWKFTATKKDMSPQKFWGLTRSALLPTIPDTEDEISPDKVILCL

Turning to `Cc1sc2c(c1C)C(c1ccc(Cl)cc1)=N[C@@H](CC(=O)O)c1nnc(C)n1-2`, the Emax with HEK293 [1] (0.5 h) is listed as 14.23%. The IC50 in the assay with HEK293 [2] (Homo sapiens, HEK293, 0.5 h) is over 50000 nM; in the assay with HEK293 [4] (Homo sapiens, HEK293, 0.5 h), over 50000 nM. Moreover, the DC50 in assay [3] was over 50000 nM. The half-maximal effective concentration (EC50) with HEK293 [5] is over 50000 nM.

As for `Cc1ccc(C(=O)ON2C(=O)CCC2=O)cc1N1CCC(=O)NC1=O`, in the assay on HEK293 [1] (setting [9]), the Emax amounted to 9.24%. Moreover, the half-maximal inhibitory concentration (IC50) with HEK293 [2] (Homo sapiens, HEK293, 0.5 h) amounted to 22200 nM; in the assay on HEK293 [4] (Homo sapiens, HEK293, 0.5 h), 6040 nM. The half-maximal degradation concentration (DC50) in assay [3] was over 50000 nM. In the assay on HEK293 [5], the half-maximal effective concentration (EC50) was over 50000 nM.

In the case of `Cc1sc2c(c1C)C(c1ccc(Cl)cc1)=N[C@@H](CC(=O)NCCCCNC(=O)COc1cccc3c1C(=O)N(C1CCC(=O)NC1=O)C3=O)c1nnc(C)n1-2` (stereo in doubt; form 1), the half-maximal inhibitory concentration (IC50) amounted to 2200 nM in the assay with HEK293 [2] (hek293) and 90 nM in the assay with HEK293 [4] (Homo sapiens, HEK293, 0.5 h). The Emax at 10 µM in the assay on HEK293 [6] worked out at 25.2%.

Take `O=C1CCC(N2C(=O)c3cccc(OCC(=O)ON4C(=O)CCC4=O)c3C2=O)C(=O)N1` (stereo not given): the Emax in the assay with HEK293 [1] (setting [9]) amounted to 11.9%. The concentration for half-maximal inhibition (IC50) in the assay with HEK293 [2] (Homo sapiens, HEK293, 0.5 h) amounted to 7420 nM; with HEK293 [4] (Homo sapiens, HEK293, 0.5 h), 1050 nM. Moreover, in assay [3], the 50% degradation concentration (DC50) was over 50000 nM. The concentration giving a half-maximal response (EC50) in the assay with HEK293 [5] is over 50000 nM.

Consider `Cc1ccc(C(=O)NCCOCCN(C)C(=O)C[C@@H]2N=C(c3ccc(Cl)cc3)c3c(sc(C)c3C)-n3c(C)nnc32)cc1N1CCC(=O)NC1=O`, for which, in the assay on HEK293 [2] (Homo sapiens, HEK293, 0.5 h), the IC50 stood at 3200 nM. Also, in assay [3], the DC50 was found to be 23 nM. This molecule yielded a relative binding affinity (RBA) in assay [7] of 5.

As to `Cc1ccc(C(=O)N2CCC(Oc3cnc(N4CCN(C(=O)C[C@@H]5N=C(c6ccc(Cl)cc6)c6c(sc(C)c6C)-n6c(C)nnc65)CC4)nc3)CC2)cc1N1CCC(=O)NC1=O`, in the assay on HEK293 [2] (Homo sapiens, HEK293, 0.5 h), the half-maximal inhibitory concentration (IC50) was determined as 100 nM. In addition, the 50% degradation concentration (DC50) in assay [3] amounted to 20 nM. In addition, in assay [7], the relative binding affinity (RBA) is 0.9.

As to `Cc1sc2c(c1C)C(c1ccc(Cl)cc1)=N[C@@H](CC(=O)ON1C(=O)CCC1=O)c1nnc(C)n1-2`, in the assay with HEK293 [1] (setting [9]), the Emax was 5.26%. The IC50 with HEK293 [2] (Homo sapiens, HEK293, 0.5 h) is over 50000 nM; in the assay on HEK293 [4] (Homo sapiens, HEK293, 0.5 h), over 50000 nM. In addition, the half-maximal degradation concentration (DC50) in assay [3] is over 50000 nM. The concentration giving a half-maximal response (EC50) with HEK293 [5] was over 50000 nM.

As for `Cc1sc2c(c1C)C(c1ccc(Cl)cc1)=N[C@@H](CC(=O)N1CCN(CCN(C)C(=O)COc3cccc4c3C(=O)N(C3CCC(=O)NC3=O)C4=O)CC1)c1nnc(C)n1-2` (stereo not given in full), in the assay with HEK293 [2] (Homo sapiens, HEK293, 0.5 h), the half-maximal inhibitory concentration (IC50) amounted to 71 nM. Also, the DC50 in assay [3] stood at 241 nM. In assay [7], this molecule returned a relative binding affinity (RBA) of 25.

On to `Cc1sc2c(c1C)C(c1ccc(Cl)cc1)=N[C@@H](CC(=O)N[C@H]1C[C@H](N(C)C(=O)COc3cccc4c3C(=O)N(C3CCC(=O)NC3=O)C4=O)C1)c1nnc(C)n1-2` (stereo not given in full), for which the IC50 in the assay on HEK293 [2] (Homo sapiens, HEK293, 0.5 h) amounted to 89 nM. Also, the DC50 in assay [3] is 110 nM. The relative binding affinity (RBA) in assay [7] was determined as 25.

As to `Cc1sc2c(c1C)C(c1ccc(Cl)cc1)=N[C@@H](CC(=O)NCCCCNC(=O)COc1cccc3c1C(=O)N(C1CCC(=O)NC1=O)C3=O)c1nnc(C)n1-2` (stereo in doubt; form 2), the IC50 with HEK293 [2] (hek293) came to 930 nM; with HEK293 [4] (hek293) it was 56 nM. Further, the Emax at 12 µM with HEK293 [8] amounted to 21.7%.

Consider `Cc1ccc(C(=O)O)cc1N1CCC(=O)NC1=O`, for which the Emax with HEK293 [1] (setting [9]) came out at 7.84%. The IC50 with HEK293 [2] (Homo sapiens, HEK293, 0.5 h) is over 50000 nM; in the assay with HEK293 [4] (Homo sapiens, HEK293, 0.5 h) it was 1940 nM. Further, the DC50 in assay [3] is over 21700 nM. In addition, the EC50 with HEK293 [5] is over 50000 nM.

As for `O=C(O)COc1cccc2c1C(=O)N(C1CCC(=O)NC1=O)C2=O` (stereo not given), the Emax in the assay with HEK293 [1] (setting [9]) is 7.58%. Also, the IC50 with HEK293 [2] (Homo sapiens, HEK293, 0.5 h) is over 50000 nM; with HEK293 [4] (Homo sapiens, HEK293, 0.5 h) it was 830 nM. Moreover, the DC50 in assay [3] was over 50000 nM. Moreover, in the assay on HEK293 [5], the concentration giving a half-maximal response (EC50) was over 50000 nM.

For the molecule `Cc1sc2c(c1C)C(c1ccc(Cl)cc1)=N[C@@H](CC(=O)N1CCN(c3ncc(OC4CCN(C(=O)COc5cccc6c5C(=O)N(C5CCC(=O)NC5=O)C6=O)CC4)cn3)CC1)c1nnc(C)n1-2` (stereo not given in full), the half-maximal inhibitory concentration (IC50) with HEK293 [2] (Homo sapiens, HEK293, 0.5 h) is 70 nM. In assay [3], the DC50 stood at 6 nM. Moreover, the relative binding affinity (RBA) in assay [7] is 2.3.

On to `Cc1ccc(C(=O)N(C)[C@H]2C[C@H](NC(=O)C[C@@H]3N=C(c4ccc(Cl)cc4)c4c(sc(C)c4C)-n4c(C)nnc43)C2)cc1N1CCC(=O)NC1=O`, for which, in the assay with HEK293 [2] (Homo sapiens, HEK293, 0.5 h), the half-inhibitory concentration (IC50) turned out to be 2100 nM. Besides, in assay [3], the half-maximal degradation concentration (DC50) was over 20000 nM. The relative binding affinity (RBA) in assay [7] was 6.4.

Take `O=C1CCC(=O)N1O`: the Emax with HEK293 [1] (setting [9]) was 10.8%. Besides, the half-maximal inhibitory concentration (IC50) is over 50000 nM with HEK293 [2] (Homo sapiens, HEK293, 0.5 h) and over 50000 nM with HEK293 [4] (Homo sapiens, HEK293, 0.5 h). For the same molecule, the DC50 in assay [3] was over 50000 nM. Also, the EC50 in the assay on HEK293 [5] was over 50000 nM.

For the molecule `Cc1sc2c(c1C)C(c1ccc(Cl)cc1)=N[C@@H](CC(=O)N(C)CCOCCNC(=O)COc1cccc3c1C(=O)N(C1CCC(=O)NC1=O)C3=O)c1nnc(C)n1-2` (stereo not given in full), the 50% inhibitory concentration (IC50) in the assay on HEK293 [2] (Homo sapiens, HEK293, 0.5 h) stood at 1600 nM. In assay [3], the DC50 came out at 7100 nM. In assay [7], this molecule returned a relative binding affinity (RBA) of 9.6.

Consider `Cc1ccc(C(=O)N(C)CCN2CCN(C(=O)C[C@@H]3N=C(c4ccc(Cl)cc4)c4c(sc(C)c4C)-n4c(C)nnc43)CC2)cc1N1CCC(=O)NC1=O`, for which the half-inhibitory concentration (IC50) in the assay with HEK293 [2] (Homo sapiens, HEK293, 0.5 h) was found to be 4500 nM. Further, in assay [3], the DC50 turned out to be 88 nM. The molecule further yielded a relative binding affinity (RBA) in assay [7] of 0.9.

What is called IC50 is the concentration needed to halve the response being measured. A word on the DC50: it is the midpoint of the concentration-degradation curve. By EC50 is commonly meant the concentration giving half of the maximal effect.

These data come from ChEMBL document CHEMBL5120933, “Direct-to-Biology Accelerates PROTAC Synthesis and the Evaluation of Linker Effects on Permeability and Degradation” (ACS Med Chem Lett, 2022).
